Experimental data published in ChEMBL document CHEMBL3621107, “Ring fusion strategy for synthesis and lead optimization of sulfur-substituted anthra[1,2-c][1,2,5]thiadiazole-6,11-dione derivatives as promising scaffold of antitumor agents” (Eur J Med Chem, 2015).

Columns and labels:
Format in all cases: functional
[1] = tested on: HL-60(TB); experiment: Cytotoxicity against human HL-60(TB) cells after 48 hrs by SRB assay; settings: HL-60, 48 h
In short: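 NCI Developmental Therapeutics Program 60-cell-line screen, second stage: cells exposed to five concentrations (0.01, 0.1, 1, 10 and 100 μM). Growth is plotted against log10 concentration for each line, and GI50, TGI and LC50 are read from the dose-response curves.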

[2] = tested on: MOLT-4; experiment: Cytotoxicity against human MOLT4 cells after 48 hrs by SRB assay; settings: MOLT-4, 48 h
In short: (§1)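 Second-stage NCI-60 panel run by the NCI Developmental Therapeutics Program, covering nine tumour subpanels. Five concentrations were tested: 0.01, 0.1, 1, 10 and 100 μM. Percentage growth at each level was plotted against log10 drug concentration. GI50, TGI and LC50 were read from these dose-response curves. Subpanel MID values were divided into the full-panel MID to give selectivity ratios.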

[3] = tested on: RPMI-8226; experiment: Cytotoxicity against human RPMI8226 cells after 48 hrs by SRB assay; settings: RPMI-8226, 48 h; in short: as §1
[4] = tested on: HOP-92; experiment: Cytotoxicity against human HOP92 cells after 48 hrs by SRB assay; settings: HOP-92, 48 h
In short: (§2)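 NCI-60 human tumour cell panel screen, second stage, run by the NCI Developmental Therapeutics Program. Compounds were tested at five concentrations (0.01, 0.1, 1, 10 and 100 μM). Percentage growth was plotted against log10 concentration for each cell line. GI50, TGI and LC50 were taken from these dose-response curves.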

[5] = tested on: NCI-H322M; experiment: Cytotoxicity against human NCI-H322M cells after 48 hrs by SRB assay; in short: as §1
[6] = tested on: COLO 205; experiment: Cytotoxicity against human COLO205 cells after 48 hrs by SRB assay; settings: COLO 205, 48 h; in short: as §2
[7] = tested on: HCT-116; experiment: Cytotoxicity against human HCT116 cells after 48 hrs by SRB assay; settings: HCT-116, 48 h; for CC50: read-out: LC50 (the source's name); in short: as §2
[8] = tested on: HT-29; experiment: Cytotoxicity against human HT-29 cells after 48 hrs by SRB assay; settings: HT-29, 48 h; in short: as §2
[9] = tested on: SF-295; experiment: Cytotoxicity against human SF295 cells after 48 hrs by SRB assay; settings: SF-295, 48 h; in short: as §1
[10] = tested on: SF-539; experiment: Cytotoxicity against human SF539 cells after 48 hrs by SRB assay; settings: SF-539, 48 h; in short: as §1
[11] = tested on: SNB-19; experiment: Cytotoxicity against human SNB19 cells after 48 hrs by SRB assay; settings: SNB-19, 48 h; in short: as §1
[12] = tested on: MDA-MB-435; experiment: Cytotoxicity against human MDA-MB-435 cells after 48 hrs by SRB assay; settings: MDA-MB-435, 48 h; in short: as §1
[13] = tested on: SK-MEL-2; experiment: Cytotoxicity against human SK-MEL-2 cells after 48 hrs by SRB assay; settings: SK-MEL-2, 48 h; in short: as §1
[14] = tested on: SK-MEL-28; experiment: Cytotoxicity against human SK-MEL-28 cells after 48 hrs by SRB assay; settings: SK-MEL-28, 48 h; for CC50: read-out: LC50 (the source's name); in short: as §1
[15] = tested on: IGROV-1; experiment: Cytotoxicity against human IGROV1 cells after 48 hrs by SRB assay; settings: IGROV-1, 48 h; in short: as §2
[16] = tested on: OVCAR-3; experiment: Cytotoxicity against human OVCAR3 cells after 48 hrs by SRB assay; settings: OVCAR-3, 48 h; for CC50: read-out: LC50 (the source's name); in short: as §1
[17] = tested on: OVCAR-4; experiment: Cytotoxicity against human OVCAR4 cells after 48 hrs by SRB assay; settings: OVCAR-4, 48 h; in short: as §1
[18] = tested on: NCI/ADR-RES; experiment: Cytotoxicity against human NCI/ADR-RES cells after 48 hrs by SRB assay; in short: as §1
[19] = tested on: SK-OV-3; experiment: Cytotoxicity against human SKOV3 cells after 48 hrs by SRB assay; settings: SK-OV-3, 48 h; in short: as §1
[20] = tested on: 786-0; experiment: Cytotoxicity against human 786-0 cells after 48 hrs by SRB assay; settings: 786-0, 48 h; in short: as §2
[21] = tested on: CAKI-1; experiment: Cytotoxicity against human Caki1 cells after 48 hrs by SRB assay; settings: CAKI-1, 48 h; in short: as §2
[22] = tested on: TK-10; experiment: Cytotoxicity against human TK10 cells after 48 hrs by SRB assay; settings: TK-10, 48 h
In short: (§3)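 NCI-60 five-dose study run by NCI DTP at 0.01, 0.1, 1, 10 and 100 µM. Percentage growth at each level was plotted against log10 concentration for each line, and GI50, TGI and LC50 were read from the dose-response curves.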

[23] = tested on: PC-3; experiment: Cytotoxicity against human PC3 cells after 48 hrs by SRB assay; settings: PC-3, 48 h; in short: as §1
[24] = tested on: T47D; experiment: Cytotoxicity against human T47D cells after 48 hrs by SRB assay; in short: as §3
[25] = Cytotoxicity against human CNS cancer cells assessed as growth inhibition after 48 hrs by SRB assay; settings: Cancer cell lines
In short: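 NCI-60 five-dose data (0.01–100 μM) were grouped by tumour subpanel. A subpanel mean (MID) of GI50 was computed for the CNS cancer lines. A selectivity ratio was obtained as full-panel MID divided by subpanel MID: 3–6 counts as moderate, >6 as high.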

[26] = Cytotoxicity against human melanoma cells assessed as growth inhibition after 48 hrs by SRB assay; settings: Melanoma cell
In short: (§4)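 Values come from the NCI-60 five-dose panel (0.01–100 µM). The subpanel MID is the mean GI50 over the lines of that tumour subpanel. The selectivity ratio is the full-panel MID divided by the subpanel MID; 3–6 is rated moderate and >6 high.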

[27] = Cytotoxicity against human ovarian cancer cells assessed as growth inhibition after 48 hrs by SRB assay; settings: Cancer cell lines; in short: as §4

O=C1c2ccccc2C(=O)c2c1cc(SCc1ccccc1)c1nsnc21
GI50 [1]: 1.63 µM
LC50 [1]: > 50 µM
TGI [1]: > 50 µM
GI50 [2]: 1.2 µM
LC50 [2]: > 50 µM
TGI [2]: 3.62 µM
GI50 [3]: 8.45 µM
LC50 [3]: > 50 µM
TGI [3]: 33.4 µM
GI50 [4]: 6.05 µM
LC50 (concentration giving 50% net cell kill) [4]: > 50 µM
TGI [4]: > 50 µM
GI50 [5]: > 50 µM
LC50 (concentration causing 50% net cell kill) [5]: > 50 µM
TGI [5]: > 50 µM
GI50 [6]: 35.5 µM
LC50 [6]: > 50 µM
TGI [6]: > 50 µM
GI50 [7]: 7.29 µM
TGI [7]: 14.2 µM
CC50 [7]: 27.5 µM
GI50 [8]: > 50 µM
LC50 [8]: > 50 µM
TGI [8]: > 50 µM
GI50 [9]: > 50 µM
LC50 [9]: > 50 µM
TGI [9]: > 50 µM
GI50 [10]: 10.5 µM
LC50 [10]: 38.9 µM
TGI [10]: 20.2 µM
GI50 [11]: 12.7 µM
LC50 [11]: > 50 µM
TGI [11]: 38.8 µM
GI50 [12]: 9.19 µM
LC50 [12]: 37.3 µM
TGI [12]: 18.5 µM
GI50 [13]: 8.58 µM
LC50 [13]: 33.7 µM
TGI [13]: 18.6 µM
GI50 [14]: 10.3 µM
TGI [14]: 17.5 µM
CC50 [14]: 42.9 µM
GI50 [15]: 6.06 µM
LC50 [15]: 38.9 µM
TGI [15]: 15.4 µM
GI50 [16]: 8.16 µM
TGI [16]: 15.1 µM
CC50 [16]: 27.9 µM
GI50 [17]: 6.05 µM
LC50 [17]: 29 µM
TGI [17]: 13.2 µM
GI50 [18]: 12.9 µM
LC50 (concentration killing 50% of cells) [18]: > 50 µM
TGI [18]: > 50 µM
GI50 [19]: 13.7 µM
LC50 [19]: > 50 µM
TGI [19]: 18.5 µM
GI50 [20]: 12.3 µM
LC50 (concentration killing 50% of cells) [20]: > 50 µM
TGI [20]: 25.4 µM
GI50 [21]: 9.68 µM
LC50 (concentration causing 50% net cell kill) [21]: > 50 µM
TGI [21]: 26.2 µM
GI50 [22]: 32 µM
LC50 (concentration killing 50% of cells) [22]: > 50 µM
TGI [22]: > 50 µM
GI50 [23]: 10.8 µM
LC50 (concentration killing 50% of cells) [23]: 50.1 µM
TGI [23]: 43.4 µM
GI50 [24]: 1.16 µM
LC50 (concentration killing 50% of cells) [24]: 42.9 µM
TGI [24]: 5.29 µM
GI50 [25]: 9.48 µM
GI50 [26]: 10.6 µM
GI50 [27]: 8.4 µM

O=C1c2ccccc2C(=O)c2c1cc(Sc1cccc(Cl)c1)c1nsnc21
GI50 [1]: 2.51 µM
LC50 [1]: > 100 µM
TGI [1]: 6.71 µM
GI50 [2]: 0.64 µM
LC50 [2]: > 100 µM
TGI [2]: 3.27 µM
GI50 [3]: 1.42 µM
LC50 [3]: > 100 µM
TGI [3]: 6.32 µM
GI50 [4]: 2.3 µM
LC50 (concentration giving 50% net cell kill) [4]: 15.8 µM
TGI [4]: 5.23 µM
GI50 [5]: 18.6 µM
LC50 (concentration causing 50% net cell kill) [5]: 61.9 µM
TGI [5]: 33.9 µM
GI50 [6]: 20 µM
LC50 [6]: 61.3 µM
TGI [6]: 35 µM
GI50 [7]: 0.44 µM
TGI [7]: 2.66 µM
CC50 [7]: 16.3 µM
GI50 [8]: 20.1 µM
LC50 [8]: 100 µM
TGI [8]: 66.7 µM
GI50 [9]: 7.84 µM
LC50 [9]: 57.9 µM
TGI [9]: 22.9 µM
GI50 [10]: 2.19 µM
LC50 [10]: 7.55 µM
TGI [10]: 4.07 µM
GI50 [11]: 8.64 µM
LC50 [11]: 47.1 µM
TGI [11]: 21.2 µM
GI50 [12]: 1.53 µM
LC50 [12]: 7.24 µM
TGI [12]: 3.33 µM
GI50 [13]: 2.34 µM
LC50 [13]: 9.87 µM
TGI [13]: 4.81 µM
GI50 [14]: 1.93 µM
TGI [14]: 4.19 µM
CC50 [14]: 9.09 µM
GI50 [15]: 2.07 µM
LC50 [15]: 26.7 µM
TGI [15]: 5.37 µM
GI50 [16]: 0.45 µM
TGI [16]: 1.74 µM
CC50 [16]: 6.5 µM
GI50 [17]: 0.31 µM
LC50 [17]: 6.71 µM
TGI [17]: 0.94 µM
GI50 [18]: 0.5 µM
LC50 (concentration killing 50% of cells) [18]: > 100 µM
TGI [18]: 4.59 µM
GI50 [19]: 3.97 µM
LC50 [19]: 34.8 µM
TGI [19]: 12.1 µM
GI50 [20]: 2.91 µM
LC50 (concentration killing 50% of cells) [20]: 31.1 µM
TGI [20]: 8.97 µM
GI50 [21]: 2.67 µM
LC50 (concentration causing 50% net cell kill) [21]: > 100 µM
TGI [21]: 9.15 µM
GI50 [22]: 5.31 µM
LC50 (concentration killing 50% of cells) [22]: 39.9 µM
TGI [22]: 14.8 µM
GI50 [23]: 2.27 µM
LC50 (concentration killing 50% of cells) [23]: 69.9 µM
TGI [23]: 11.8 µM
GI50 [24]: 1.29 µM
LC50 (concentration killing 50% of cells) [24]: 8.72 µM
TGI [24]: 3.35 µM
GI50 [25]: 4.47 µM
GI50 [26]: 1.56 µM
GI50 [27]: 1.52 µM
